Data reported in ChEMBL document CHEMBL1141286, “Benzochromenones from the marine crinoid Comantheria rotula inhibit hypoxia-inducible factor-1 (HIF-1) in cell-based reporter assays and differentially suppress the growth of certain tumor cell lines” (J Nat Prod, 2007).

Key:
[1] = tested on: T47D; test: Growth inhibition of human T47D cells; format: functional; conditions: for TGI: read-out: Log TGI (converted)
[2] = tested on: COLO 205; test: Growth inhibition of human COLO205 cells; format: functional; conditions: for CC50: read-out: Log LC50 (the source's name) (converted); for TGI: read-out: Log TGI (converted)
[3] = tested on: SF-295; test: Growth inhibition of human SF295 cells; format: functional; conditions: for TGI: read-out: Log TGI (converted)
[4] = tested on: CCRF-CEM; test: Growth inhibition of human CCRF-CEM cells; format: functional
[5] = tested on: PC-3; test: Growth inhibition of human PC3 cells; format: functional; conditions: for TGI: read-out: Log TGI (converted)
[6] = tested on: IGROV-1; test: Growth inhibition of human IGROV1 cells; format: functional; conditions: for CC50: read-out: Log LC50 (the source's name) (converted); for TGI: read-out: Log TGI (converted)
[7] = target: Hypoxia inducible factors; HIF-1-alpha, HIF-2-alpha (Homo sapiens, UniProt Q16665+Q99814); test: Inhibition of HIF1 activation in human T47D cells by TK-luciferase assay; format: cell-based
In short: (§1)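 HIF-1 reporter (pHRE-TK-Luc) assays in transfected PC-3 or T47D cells; HIF-1 induced by hypoxia or by the hypoxia mimetic 1,10-phenanthroline (10 μM); compounds at half-log concentrations; luciferase activity measured; IC50 from experiments in triplicate.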

[8] = tested on: HCT-15; test: Growth inhibition of human HCT15 cells; format: functional; conditions: for CC50: read-out: Log LC50 (the source's name) (converted); for TGI: read-out: Log TGI (converted)
[9] = Inhibition of HIF1 activation in PC3 cells by TK-luciferase assay; format: cell-based; conditions: Homo sapiens, PC-3; in short: as §1
[10] = tested on: SK-MEL-2; test: Growth inhibition of human SK-MEL2 cells; format: functional; conditions: for TGI: read-out: Log TGI (converted)
[11] = tested on: HOP-92; test: Growth inhibition of human HOP92 cells; format: functional; conditions: for CC50: read-out: Log LC50 (the source's name) (converted); for TGI: read-out: Log TGI (converted)
[12] = tested on: SW-620; test: Growth inhibition of human SW620 cells; format: functional; conditions: for CC50: read-out: Log LC50 (the source's name) (converted); for TGI: read-out: Log TGI (converted)
[13] = Growth inhibition of human OVACAR3 cells; format: functional; conditions: for CC50: read-out: Log LC50 (the source's name) (converted); for TGI: read-out: Log TGI (converted)
[14] = tested on: ACHN; test: Growth inhibition of human ACHN cells; format: functional; conditions: for CC50: read-out: Log LC50 (the source's name) (converted); for TGI: read-out: Log TGI (converted)
[15] = tested on: OVCAR-5; test: Growth inhibition of human OVACAR5 cells; format: functional; conditions: for TGI: read-out: Log TGI (converted)
[16] = tested on: NCI-H23; test: Growth inhibition of human NCI-H23 cells; format: functional; conditions: for CC50: read-out: Log LC50 (the source's name) (converted); for TGI: read-out: Log TGI (converted)
[17] = tested on: MCF7; test: Growth inhibition of human MCF7 cells; format: functional; conditions: for TGI: read-out: Log TGI (converted)
[18] = tested on: UACC-257; test: Growth inhibition of human UACC257 cells; format: functional; conditions: for TGI: read-out: Log TGI (converted)
[19] = tested on: SK-MEL-28; test: Growth inhibition of human SK-MEL28 cells; format: functional; conditions: for CC50: read-out: Log LC50 (the source's name) (converted); for TGI: read-out: Log TGI (converted)
[20] = tested on: DU-145; test: Growth inhibition of human DU145 cells; format: functional; conditions: for CC50: read-out: Log LC50 (the source's name) (converted); for TGI: read-out: Log TGI (converted)
[21] = tested on: SN12C; test: Growth inhibition of human SN12C cells; format: functional; conditions: for TGI: read-out: Log TGI (converted)
[22] = tested on: MDA-MB-435; test: Growth inhibition of human MDA-MB-435 cells; format: functional; conditions: for TGI: read-out: Log TGI (converted)
[23] = tested on: UACC-62; test: Growth inhibition of human UACC62 cells; format: functional; conditions: for TGI: read-out: Log TGI (converted)
[24] = tested on: SNB-75; test: Growth inhibition of human SNB75 cells; format: functional; conditions: for TGI: read-out: Log TGI (converted)
[25] = Inhibition of luciferase at 30 uM
In short: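 Purified recombinant firefly luciferase (QuantiLum, 46.8 μg mL−1) mixed with compound in passive lysis buffer containing BSA (1 mg mL−1); equal volume of luciferase substrate added, light output read; percentage inhibition relative to DMSO control; concentration-response curves up to 30 μM.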

[26] = tested on: RPMI-8226; test: Growth inhibition of human RPMI8226 cells; format: functional

COc1cc(O)cc2cc3oc(C)cc(=O)c3c(O)c12
GI50 [1]: 17.8 µM | LC50 [1]: > 100 µM | TGI [1]: > 100 µM | GI50 [2]: 20.4 µM | CC50 [2]: > 100 µM | TGI [2]: 55 µM | GI50 [3]: 30.2 µM | LC50 [3]: > 100 µM | TGI [3]: > 100 µM | GI50 [4]: 30.2 µM | LC50 [4]: > 100 µM | TGI ([4]; read-out: Log TGI (converted)): 100 µM | GI50 [5]: 32.4 µM | LC50 [5]: > 100 µM | TGI [5]: > 100 µM | GI50 [6]: 0.437 µM | CC50 [6]: > 100 µM | TGI [6]: 23.4 µM | IC50 [7]: 3.4 µM | GI50 [8]: 23.4 µM | CC50 [8]: > 100 µM | TGI [8]: 70.8 µM | IC50 [9]: 3.3 µM | GI50 [10]: 4.9 µM | LC50 [10]: > 100 µM | TGI [10]: 35.5 µM | GI50 [11]: 30.9 µM | CC50 [11]: > 100 µM | TGI [11]: > 100 µM | GI50 [12]: 0.295 µM | CC50 [12]: > 100 µM | TGI [12]: 17 µM | GI50 [13]: > 100 µM | CC50 [13]: 22.4 µM | TGI [13]: 91.2 µM | GI50 [14]: 17 µM | CC50 [14]: > 100 µM | TGI [14]: > 100 µM | GI50 [15]: 46.8 µM | LC50 [15]: > 100 µM | TGI [15]: > 100 µM | GI50 [16]: 24.5 µM | CC50 [16]: > 100 µM | TGI [16]: 83.2 µM | GI50 [17]: 31.6 µM | LC50 [17]: > 100 µM | TGI [17]: > 100 µM | GI50 [18]: 45.7 µM | LC50 [18]: > 100 µM | TGI [18]: > 100 µM | GI50 [19]: 24 µM | CC50 [19]: > 100 µM | TGI [19]: 63.1 µM | GI50 [20]: 21.9 µM | CC50 [20]: > 100 µM | TGI [20]: 70.8 µM | GI50 [21]: 32.4 µM | LC50 [21]: > 100 µM | TGI [21]: > 100 µM | GI50 [22]: 27.5 µM | LC50 [22]: > 100 µM | TGI [22]: > 100 µM | GI50 [23]: 29.5 µM | LC50 (lethal concentration, 50% cell kill) [23]: > 100 µM | TGI [23]: > 100 µM | GI50 [24]: 46.8 µM | LC50 [24]: > 100 µM | TGI [24]: > 100 µM

CCCc1cc(=O)c2c(O)c3c(OC)cc(O)cc3cc2o1
GI50 [1]: 20.9 µM | LC50 [1]: > 100 µM | TGI [1]: 93.3 µM | GI50 [2]: 25.1 µM | CC50 [2]: > 100 µM | TGI [2]: 50.1 µM | GI50 [3]: 24.5 µM | LC50 [3]: > 100 µM | TGI [3]: 77.6 µM | inhibition [25]: 48% | GI50 [5]: 20.4 µM | LC50 [5]: > 100 µM | TGI [5]: 67.6 µM | GI50 [6]: 19.1 µM | CC50 [6]: > 100 µM | TGI [6]: 44.7 µM | IC50 [7]: 1.7 µM | GI50 [8]: 15.1 µM | CC50 [8]: > 100 µM | TGI [8]: 40.7 µM | GI50 [26]: 14.5 µM | CC50 ([26]; read-out: Log LC50 (the source's name) (converted)): > 100 µM | TGI ([26]; read-out: Log TGI (converted)): 43.7 µM | IC50 [9]: 1 µM | GI50 [10]: 18.6 µM | LC50 [10]: 91.2 µM | TGI [10]: 40.7 µM | GI50 [11]: 17.4 µM | CC50 [11]: > 100 µM | TGI [11]: 46.8 µM | GI50 [12]: 21.4 µM | CC50 [12]: 77.6 µM | TGI [12]: 40.7 µM | GI50 [13]: 27.5 µM | CC50 [13]: > 100 µM | TGI [13]: > 100 µM | GI50 [14]: 22.4 µM | CC50 [14]: > 100 µM | TGI [14]: 64.6 µM | GI50 [15]: 25.1 µM | LC50 [15]: > 100 µM | TGI [15]: 60.3 µM | GI50 [16]: 22.4 µM | CC50 [16]: > 100 µM | TGI [16]: 49 µM | GI50 [17]: 25.1 µM | LC50 [17]: > 100 µM | TGI [17]: 60.3 µM | GI50 [18]: 27.5 µM | LC50 [18]: > 100 µM | TGI [18]: 56.2 µM | GI50 [19]: 20 µM | CC50 [19]: 87.1 µM | TGI [19]: 41.7 µM | GI50 [20]: 18.2 µM | CC50 [20]: > 100 µM | TGI [20]: 45.7 µM | GI50 [21]: 19.1 µM | LC50 [21]: > 100 µM | TGI [21]: 50.1 µM | GI50 [22]: 20.9 µM | LC50 [22]: > 100 µM | TGI [22]: 57.5 µM | GI50 [23]: 15.5 µM | LC50 (lethal concentration, 50% cell kill) [23]: 57.5 µM | TGI [23]: 29.5 µM | GI50 [24]: 30.9 µM | LC50 [24]: > 100 µM | TGI [24]: 74.1 µM
